From ChEMBL document CHEMBL4017520, “Discovery, Structure-Activity Relationship, and Antiparkinsonian Effect of a Potent and Brain-Penetrant Chemical Series of Positive Allosteric Modulators of Metabotropic Glutamate Receptor 4” (J Med Chem, 2017)
One block for each molecule: values may come before it. Active and inactive are the calls of the source. No cut-off for these calls is given here.

How the values were obtained:
[1] = molecular target: Metabotropic glutamate receptor 3 (Homo sapiens) (UniProt Q14832); assay: Activity at human mGlu3 receptor expressed in HEK293 cells co-expressing Gi/Gq assessed as effect on intracellular calcium level up to 10 uM after 10 mins by Fluo4-AM dye based fluorescence assay; type: functional, cell-based
Metabotropic glutamate receptor 3 (Homo sapiens), sequence (Q14832 23-879 limits assumed): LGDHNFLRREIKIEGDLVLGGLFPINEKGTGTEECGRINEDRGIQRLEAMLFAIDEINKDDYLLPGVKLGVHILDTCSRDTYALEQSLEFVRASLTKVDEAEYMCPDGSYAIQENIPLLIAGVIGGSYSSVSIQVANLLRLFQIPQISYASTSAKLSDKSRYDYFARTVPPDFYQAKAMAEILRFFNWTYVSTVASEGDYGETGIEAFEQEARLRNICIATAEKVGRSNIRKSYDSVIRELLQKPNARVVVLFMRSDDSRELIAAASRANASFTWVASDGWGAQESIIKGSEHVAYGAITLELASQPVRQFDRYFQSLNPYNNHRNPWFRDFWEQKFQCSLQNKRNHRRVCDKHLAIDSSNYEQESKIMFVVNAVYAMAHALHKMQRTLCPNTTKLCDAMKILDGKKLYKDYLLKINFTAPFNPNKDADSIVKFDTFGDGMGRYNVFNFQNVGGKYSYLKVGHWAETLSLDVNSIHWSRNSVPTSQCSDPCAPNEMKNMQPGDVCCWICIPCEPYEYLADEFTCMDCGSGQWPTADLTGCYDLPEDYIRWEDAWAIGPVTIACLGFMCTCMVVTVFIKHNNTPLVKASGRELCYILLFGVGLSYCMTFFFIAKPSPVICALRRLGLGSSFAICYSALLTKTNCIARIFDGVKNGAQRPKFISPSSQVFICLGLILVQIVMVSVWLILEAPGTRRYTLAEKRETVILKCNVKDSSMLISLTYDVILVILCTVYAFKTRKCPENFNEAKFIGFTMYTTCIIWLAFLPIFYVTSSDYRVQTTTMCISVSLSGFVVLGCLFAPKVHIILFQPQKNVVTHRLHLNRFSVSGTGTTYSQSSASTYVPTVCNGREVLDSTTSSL
Summary of the method: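 HEK-293 cells transiently expressing the human mGluR with a promiscuous or chimeric G protein were serum-starved 3 h and loaded 1.5 h with 1 μM Fluo4-AM. Compound alone was added in assay buffer, and calcium fluorescence (ex 485/em 525) was recorded for 10 min as agonist readout.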

[2] = molecular target: D(1A) dopamine receptor (Homo sapiens) (UniProt P21728); assay: Agonist activity at D1 receptor (unknown origin) at 10 uM
D(1A) dopamine receptor (Homo sapiens), sequence (P21728 whole entry): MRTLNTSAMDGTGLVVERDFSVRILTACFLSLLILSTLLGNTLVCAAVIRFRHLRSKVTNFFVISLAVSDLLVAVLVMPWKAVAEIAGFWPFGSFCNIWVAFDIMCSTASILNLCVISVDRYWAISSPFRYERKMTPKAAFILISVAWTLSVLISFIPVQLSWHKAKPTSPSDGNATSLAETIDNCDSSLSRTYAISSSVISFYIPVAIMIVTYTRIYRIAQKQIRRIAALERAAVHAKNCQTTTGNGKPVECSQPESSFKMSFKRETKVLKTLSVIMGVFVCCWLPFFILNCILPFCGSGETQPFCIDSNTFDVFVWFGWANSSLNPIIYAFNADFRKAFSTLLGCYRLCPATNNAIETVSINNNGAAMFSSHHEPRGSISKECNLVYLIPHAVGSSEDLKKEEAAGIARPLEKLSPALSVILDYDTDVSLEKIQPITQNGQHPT

[3] = molecular target: D(1A) dopamine receptor (Homo sapiens) (UniProt P21728); assay: Positive allosteric modulation of D1 receptor (unknown origin) at 10 uM
[4] = molecular target: Adenosine receptor A2a (Homo sapiens) (UniProt P29274); assay: Agonist activity at A2A receptor (unknown origin) at 10 uM
Adenosine receptor A2a (Homo sapiens), sequence (P29274 whole entry): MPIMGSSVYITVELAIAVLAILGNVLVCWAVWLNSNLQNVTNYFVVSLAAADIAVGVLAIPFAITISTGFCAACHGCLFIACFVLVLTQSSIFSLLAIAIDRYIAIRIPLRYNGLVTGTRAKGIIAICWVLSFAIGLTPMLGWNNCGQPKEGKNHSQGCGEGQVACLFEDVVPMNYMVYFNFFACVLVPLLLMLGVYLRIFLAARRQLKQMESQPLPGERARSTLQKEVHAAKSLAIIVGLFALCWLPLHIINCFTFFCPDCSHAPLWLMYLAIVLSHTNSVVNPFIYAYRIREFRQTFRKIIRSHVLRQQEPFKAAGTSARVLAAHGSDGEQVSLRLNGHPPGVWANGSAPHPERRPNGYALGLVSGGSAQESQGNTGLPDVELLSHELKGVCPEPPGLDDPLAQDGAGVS

[5] = molecular target: Adenosine receptor A2a (Homo sapiens) (UniProt P29274); assay: Positive allosteric modulation of A2A receptor (unknown origin) at 10 uM
[6] = molecular target: Receptor-type tyrosine-protein kinase FLT3 (Homo sapiens) (UniProt P36888); assay: Inhibition of Flt3 (unknown origin) at 10 uM relative to control
Receptor-type tyrosine-protein kinase FLT3 (Homo sapiens), sequence (P36888 whole entry): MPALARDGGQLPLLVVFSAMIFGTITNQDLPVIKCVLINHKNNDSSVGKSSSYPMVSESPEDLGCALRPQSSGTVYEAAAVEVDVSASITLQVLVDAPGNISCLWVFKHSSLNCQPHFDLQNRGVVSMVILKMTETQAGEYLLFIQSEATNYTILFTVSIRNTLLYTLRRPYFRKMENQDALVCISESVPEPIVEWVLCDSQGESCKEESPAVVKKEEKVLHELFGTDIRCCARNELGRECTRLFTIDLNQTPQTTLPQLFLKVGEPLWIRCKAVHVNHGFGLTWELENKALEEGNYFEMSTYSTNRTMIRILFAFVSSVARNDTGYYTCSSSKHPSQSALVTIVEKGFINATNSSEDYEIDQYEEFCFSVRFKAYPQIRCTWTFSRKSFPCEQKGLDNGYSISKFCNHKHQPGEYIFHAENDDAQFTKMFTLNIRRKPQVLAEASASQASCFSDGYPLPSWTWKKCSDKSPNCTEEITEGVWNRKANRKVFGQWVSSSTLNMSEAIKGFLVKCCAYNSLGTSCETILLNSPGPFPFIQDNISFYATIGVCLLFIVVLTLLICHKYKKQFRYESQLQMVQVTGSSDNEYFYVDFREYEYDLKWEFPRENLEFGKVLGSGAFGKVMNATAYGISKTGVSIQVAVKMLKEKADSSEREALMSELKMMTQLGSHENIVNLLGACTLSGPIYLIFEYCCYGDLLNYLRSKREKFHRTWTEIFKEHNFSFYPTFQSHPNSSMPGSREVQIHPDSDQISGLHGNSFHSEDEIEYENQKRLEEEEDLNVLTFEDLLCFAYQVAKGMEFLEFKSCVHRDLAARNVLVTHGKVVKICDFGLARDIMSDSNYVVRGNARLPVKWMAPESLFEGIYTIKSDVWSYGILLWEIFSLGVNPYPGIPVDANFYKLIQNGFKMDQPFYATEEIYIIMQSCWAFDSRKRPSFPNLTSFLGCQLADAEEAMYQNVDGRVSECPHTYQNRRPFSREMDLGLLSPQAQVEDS

[7] = molecular target: Glycogen synthase kinase-3 beta (Homo sapiens) (UniProt P49841); assay: Inhibition of GSK3beta (unknown origin) at 10 uM
Glycogen synthase kinase-3 beta (Homo sapiens), sequence (P49841 whole entry, looked up): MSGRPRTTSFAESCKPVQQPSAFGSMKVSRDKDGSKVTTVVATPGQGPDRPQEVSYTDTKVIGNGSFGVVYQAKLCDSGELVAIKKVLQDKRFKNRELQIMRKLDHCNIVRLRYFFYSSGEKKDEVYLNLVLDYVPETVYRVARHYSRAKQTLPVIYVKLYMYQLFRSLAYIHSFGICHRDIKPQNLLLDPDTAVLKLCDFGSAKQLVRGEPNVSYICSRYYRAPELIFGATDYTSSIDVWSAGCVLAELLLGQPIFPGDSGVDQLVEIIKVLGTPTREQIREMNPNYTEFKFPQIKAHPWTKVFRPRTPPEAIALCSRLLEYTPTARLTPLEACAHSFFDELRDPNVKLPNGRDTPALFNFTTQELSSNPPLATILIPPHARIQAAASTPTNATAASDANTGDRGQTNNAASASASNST

Rattus norvegicus = assay: Protection against 6-OHDA induced parkinsonian motor deficit in Sprague-Dawley rat assessed as increase in active time at 30 mg/kg, ip after 28 days post surgery; type: functional, organism-based
Summary of the method: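 Adult male Sprague−Dawley rats with bilateral 6-OHDA striatal lesions given compound 30 mg/kg ip or vehicle at T0; spontaneous locomotor activity (active time, slow activity, rearing) counted in 5-min bins versus pre-surgery vehicle; n = 10.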

[8] = molecular target: Metabotropic glutamate receptor 4 (Rattus norvegicus, UniProt P31423); assay: Positive allosteric modulation of rat mGlu4 receptor expressed in HEK293 cells co-expressing Gi/Gq assessed as increase in glutamate-induced calcium flux preincubated for 10 mins followed by glutamate addition measured for 3 mins by Fluo4-AM dye based fluorescence assay; type: functional, cell-based
Metabotropic glutamate receptor 4, sequence (P31423 whole entry): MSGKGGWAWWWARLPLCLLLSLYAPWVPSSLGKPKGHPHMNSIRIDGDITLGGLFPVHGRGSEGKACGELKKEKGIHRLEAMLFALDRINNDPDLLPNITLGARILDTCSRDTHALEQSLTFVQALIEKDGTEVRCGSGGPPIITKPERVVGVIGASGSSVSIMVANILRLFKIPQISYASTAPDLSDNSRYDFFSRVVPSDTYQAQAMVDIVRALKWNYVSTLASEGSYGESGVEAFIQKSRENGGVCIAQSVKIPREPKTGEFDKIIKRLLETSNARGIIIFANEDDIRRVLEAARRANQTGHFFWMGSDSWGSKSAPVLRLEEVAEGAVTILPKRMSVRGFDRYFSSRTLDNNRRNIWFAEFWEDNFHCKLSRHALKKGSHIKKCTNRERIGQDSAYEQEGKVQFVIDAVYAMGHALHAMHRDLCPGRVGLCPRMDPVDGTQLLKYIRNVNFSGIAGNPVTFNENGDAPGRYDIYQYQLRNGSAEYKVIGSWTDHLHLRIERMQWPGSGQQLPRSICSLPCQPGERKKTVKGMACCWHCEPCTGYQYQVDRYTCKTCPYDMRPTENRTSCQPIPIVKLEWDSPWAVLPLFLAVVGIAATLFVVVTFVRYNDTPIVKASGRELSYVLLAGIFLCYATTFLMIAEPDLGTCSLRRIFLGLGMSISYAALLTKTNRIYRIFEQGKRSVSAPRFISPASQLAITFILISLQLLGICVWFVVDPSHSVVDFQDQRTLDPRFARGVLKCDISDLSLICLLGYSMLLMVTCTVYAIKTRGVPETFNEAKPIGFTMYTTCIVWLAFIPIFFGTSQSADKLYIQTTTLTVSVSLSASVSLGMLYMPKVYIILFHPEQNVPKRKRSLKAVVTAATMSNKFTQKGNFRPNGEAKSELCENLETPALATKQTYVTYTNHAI

[9] = Half life in Sprague-Dawley rat at 1 mg/kg, iv administered as single dose by LC-MS/MS analysis; type: ADME, organism-based; conditions: in vivo
Summary of the method: (§1)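 Single iv dose, 1 mg/kg in rat or 2 mg/kg in mouse; plasma PK parameters derived; brain/plasma ratio taken at 1 h postdose (rat) or 30 min postdose (mouse). Mean of 3 rats; 2 mice for mouse Cmax and brain/plasma.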

Mus musculus = assay: Half life in C57BL/6 mouse at 2 mg/kg, iv administered as single dose by LC-MS/MS analysis; type: ADME, organism-based; conditions: in vivo; summary of the method: as §1
[10] = AUC (0 to infinity) in C57BL/6 mouse at 2 mg/kg, iv administered as single dose by LC-MS/MS analysis; type: ADME, organism-based; set-up: dose 2 mg/kg, time infinity, route intravenous; conditions: in vivo
[11] = Volume of distribution in Sprague-Dawley rat at 1 mg/kg, iv administered as single dose by LC-MS/MS analysis; type: ADME, organism-based; conditions: in vivo
Summary of the method: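 Single intravenous dose: rats 1 mg/kg, mice 2 mg/kg. Plasma concentration–time data yielded Cmax, t1/2, AUC0−∞, plasma clearance and volume of distribution. Values are mean ±SEM of 3 animals.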

[12] = Ratio of drug level in Sprague-Dawley rat brain to plasma at 1 mg/kg, iv after 1 hr post dose administered as single dose by LC-MS/MS analysis; type: ADME, organism-based; conditions: read-out: BPR; summary of the method: as §1
[13] = Cmax in Sprague-Dawley rat plasma at 10 mg/kg, ip administered as single dose by LC-MS/MS analysis; type: ADME, organism-based; set-up: dose 10 mg/kg, route intraperitoneal
Summary of the method: (§2)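 Rats dosed ip at 10 or 30 mg/kg. Plasma Cmax, Tmax, half-life and AUC0–inf were determined. Brain concentration was measured 30 min postdose, and brain/plasma ratio was taken at 30 min. Values are the mean (±SEM) of 3 rats.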

[14] = Cmax in Sprague-Dawley rat plasma at 10 mg/kg, po administered as single dose by LC-MS/MS analysis; type: ADME, organism-based; set-up: dose 10 mg/kg, route oral
Summary of the method: (§3)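 Rats given a single oral dose of 10 mg/kg. The first plasma sample was taken at 15 min, and sampling continued to 24 h postdose. Brain was sampled at 30 min. Values are the mean (±SEM) of 3 rats.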

[15] = Tmax in Sprague-Dawley rat plasma at 30 mg/kg, ip administered as single dose by LC-MS/MS analysis; type: ADME, organism-based
Summary of the method: (§4)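 Single-dose plasma PK after ip (10 or 30 mg/kg) or oral (10 mg/kg) dosing in rats, and oral 10 mg/kg dosing in mice. […] Values are mean ±SEM of 3 rats or 2 mice.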

[16] = Tmax in Sprague-Dawley rat plasma at 10 mg/kg, po administered as single dose by LC-MS/MS analysis; type: ADME, organism-based; summary of the method: as §4
[17] = Half life in Sprague-Dawley rat plasma at 10 mg/kg, ip administered as single dose by LC-MS/MS analysis; type: ADME, organism-based
Summary of the method: (§5)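 Single dose ip (10 or 30 mg/kg, rat) or oral (10 mg/kg, rat or mouse); plasma Cmax, Tmax, half-life, AUC0−inf derived; brain concentration and brain/plasma ratio at 30 min postdose. Mean of 3 rats or 2 mice.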

[18] = Half life in Sprague-Dawley rat plasma at 10 mg/kg, po administered as single dose by LC-MS/MS analysis; type: ADME, organism-based; summary of the method: as §5
[19] = AUC (0 to infinity) in Sprague-Dawley rat plasma at 10 mg/kg, ip administered as single dose by LC-MS/MS analysis; type: ADME, organism-based; set-up: dose 10 mg/kg, time infinity, route intraperitoneal; summary of the method: as §2
[20] = AUC (0 to infinity) in Sprague-Dawley rat plasma at 10 mg/kg, po administered as single dose by LC-MS/MS analysis; type: ADME, organism-based; set-up: dose 10 mg/kg, time infinity, route oral; summary of the method: as §3
[21] = Drug uptake in C57BL/6 mouse brain at 10 mg/kg, po after 30 mins post dose administered as single dose by LC-MS/MS analysis; type: ADME, organism-based; conditions: read-out: Drug uptake
Summary of the method: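 Mice given 10 mg/kg orally. Plasma Cmax was determined and brain concentration measured at 30 min postdose. Values are the mean (±SEM) of 2 mice.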

[22] = Plasma concentration in Sprague-Dawley rat at 30 mg/kg, ip after 120 mins; type: ADME, organism-based
Summary of the method: (§6)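 Rats dosed 30 mg/kg ip; plasma sampled over time, brain measured at 30 and 60 min; brain/plasma ratio averaged over 30 and 60 min.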

[23] = Plasma concentration in Sprague-Dawley rat at 30 mg/kg, ip after 240 mins; type: ADME, organism-based; summary of the method: as §6
[24] = Drug uptake in Sprague-Dawley rat brain at 30 mg/kg, ip after 30 mins; type: ADME, organism-based; conditions: read-out: Drug uptake
[25] = Drug uptake in Sprague-Dawley rat brain at 30 mg/kg, ip after 240 mins; type: ADME, organism-based; conditions: read-out: Drug uptake
Brain = assay: Fraction unbound in Sprague-Dawley rat brain at 30 mg/kg, ip after 120 mins; type: ADME, organism-based; conditions: in vivo, 2 h
[26] = Ratio of fraction unbound in Sprague-Dawley rat brain at 30 mg/kg, ip after 30 mins to EC50 for rat mGlu4 receptor expressed in HEK293 cells
[27] = Ratio of fraction unbound in Sprague-Dawley rat brain at 30 mg/kg, ip after 60 mins to EC50 for rat mGlu4 receptor expressed in HEK293 cells

Activity [1]: inactive
Activity [2]: inactive
Activity [3]: inactive
Activity [4]: inactive
Activity [5]: inactive
inhibition [6]: 64%
inhibition [7]: inactive
Compound: O/N=c1\cc(-c2cc3cccn3cn2)oc2ccc(OCCN3CCOCC3)cc12 [listing 1 of 2 here]
Activity (Rattus norvegicus): Active

EC50 [8]: 0.027 µM
half-life [9]: 44 min
t1/2 (Mus musculus): 12 min
AUC(0-inf) [10]: 269 ng·h/mL
Vd [11]: 6.5 L/kg
Kp at 1 h [12]: 3.3
Cmax [13]: 1500 ng/mL
Cmax [14]: 135 ng/mL
Tmax [15]: 15 min
Tmax [16]: 20 min
half-life [17]: 240 min
half-life [18]: 438 min
AUC(0-inf) [19]: 2240 ng·h/mL
AUC(0-inf) [20]: 903 ng·h/mL
concentration at 0.5 h [21]: 390 ng/g
concentration at 2 h [22]: 535 ng/mL
concentration at 4 h [23]: 99 ng/mL
concentration at 0.5 h [24]: 22800 ng/g
concentration at 4 h [25]: 322 ng/g
Drug uptake(free) (Brain): 13 ng/g
Compound: O/N=c1\cc(-c2cc3cccn3cn2)oc2ccc(OCCN3CCOCC3)cc12 [listing 2 of 2 here]
Ratio [26]: 14.5
Ratio [27]: 7.6
